# According to ChEMBL document CHEMBL3244396, “Synthesis and antileukemic activity of 5-substituted 2,3-dihydro-6,7-bis(hydroxymethyl)-1H-pyrrolizine diesters” (J Med Chem, 1977):
# Legend:
# [1] = tested on: P388; assay: Antitumor activity against mouse P388 cells allografted in female CDF1 mouse assessed as disease cures by measuring 30-days host survival at 54 mg/kg, ip administered daily for 9 days as saline with Tween-80 solution starting 24 hrs after tumor inoculation relative to control; assay type: functional; details: route intraperitoneal
# Procedure, shortened: (§1)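 P388 ascitic cell inoculum given ip to CDF1 mice of the sex in each line. Nine daily ip doses in saline with Tween-80 as vehicle, starting 24 h after inoculation. Median survival time expressed as %T/C (>125 significant); "cure" defined as 30-day survival.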
# [2] = tested on: Mus musculus; assay: Toxicity in female CDF1 mouse allografted with mouse P388 cells assessed as animal survival at 400 mg/kg, ip administered daily for 9 days as saline with Tween-80 solution starting 24 hrs after tumor inoculation; assay type: organism-based; parameters: dose 400 mg/kg, route intraperitoneal; details: in vivo
# Procedure, shortened: (§2)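 P-388 leukemia ascitic fluid implanted ip. Compound dosed ip in saline with Tween-80 vehicle, once daily for nine doses from 24 h after tumor inoculation. Acute toxicity scored as toxicity-day survivors per group. Survival was followed up to 30 days, with 30-day survival counted as "cure". Follows NCI screening protocols.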
# [3] = tested on: Mus musculus; assay: Toxicity in female CDF1 mouse allografted with mouse P388 cells assessed as animal survival at 100 mg/kg, ip administered daily for 9 days as saline with Tween-80 solution starting 24 hrs after tumor inoculation; assay type: organism-based; parameters: dose 100 mg/kg, route intraperitoneal; details: in vivo; procedure, shortened: as §2
# [4] = tested on: P388; assay: Antitumor activity against mouse P388 cells allografted in female CDF1 mouse assessed as disease cures by measuring 30-days host survival at 27 mg/kg, ip administered daily for 9 days as saline with Tween-80 solution starting 24 hrs after tumor inoculation relative to control; assay type: functional; details: route intraperitoneal; procedure, shortened: as §1
# [5] = tested on: P388; assay: Antitumor activity against mouse P388 cells allografted in female CDF1 mouse assessed as change in body weight at 200 mg/kg, ip administered daily for 9 days as saline with Tween-80 solution starting 24 hrs after tumor inoculation; assay type: functional; details: route intraperitoneal
# Procedure, shortened: (§3)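 Ascitic fluid carrying P388 cells was inoculated ip. Compound was given ip in nine daily doses, starting 24 h after inoculation, in Klucel (hydroxypropylcellulose) suspension or in saline with Tween-80. Body-weight difference (treated minus control) was recorded on day 5. Survival was scored as %T/C of median survival time, and 30-day survival counted as cure.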
# [6] = tested on: P388; assay: Antitumor activity against mouse P388 cells allografted in female CDF1 mouse assessed as change in body weight at 54 mg/kg, ip administered daily for 9 days as saline with Tween-80 solution starting 24 hrs after tumor inoculation; assay type: functional; details: route intraperitoneal; procedure, shortened: as §3
# [7] = tested on: P388; assay: Antitumor activity against mouse P388 cells allografted in female CDF1 mouse assessed as change in body weight at 100 mg/kg, ip administered daily for 9 days as saline with Tween-80 solution starting 24 hrs after tumor inoculation; assay type: functional; details: route intraperitoneal; procedure, shortened: as §3
# [8] = tested on: P388; assay: Antitumor activity against mouse P388 cells allografted in female CDF1 mouse assessed as disease cures by measuring 30-days host survival at 200 mg/kg, ip administered daily for 9 days as saline with Tween-80 solution starting 24 hrs after tumor inoculation relative to control; assay type: functional; details: route intraperitoneal; procedure, shortened: as §1
# [9] = tested on: Mus musculus; assay: Toxicity in female CDF1 mouse allografted with mouse P388 cells assessed as animal survival at 200 mg/kg, ip administered daily for 9 days as saline with Tween-80 solution starting 24 hrs after tumor inoculation; assay type: organism-based; parameters: dose 200 mg/kg, route intraperitoneal; details: in vivo; procedure, shortened: as §2
# [10] = tested on: Mus musculus; assay: Toxicity in female CDF1 mouse allografted with mouse P388 cells assessed as animal survival at 54 mg/kg, ip administered daily for 9 days as saline with Tween-80 solution starting 24 hrs after tumor inoculation; assay type: organism-based; parameters: dose 54 mg/kg, route intraperitoneal; details: in vivo; procedure, shortened: as §2
# [11] = tested on: P388; assay: Antitumor activity against mouse P388 cells allografted in female CDF1 mouse assessed as change in body weight at 13.5 mg/kg, ip administered daily for 9 days as saline with Tween-80 solution starting 24 hrs after tumor inoculation; assay type: functional; details: route intraperitoneal; procedure, shortened: as §3
# [12] = tested on: Mus musculus; assay: Toxicity in female CDF1 mouse allografted with mouse P388 cells assessed as animal survival at 27 mg/kg, ip administered daily for 9 days as saline with Tween-80 solution starting 24 hrs after tumor inoculation; assay type: organism-based; parameters: dose 27 mg/kg, route intraperitoneal; details: in vivo; procedure, shortened: as §2
# [13] = tested on: P388; assay: Antitumor activity against mouse P388 cells allografted in female CDF1 mouse assessed as disease cures by measuring 30-days host survival at 400 mg/kg, ip administered daily for 9 days as saline with Tween-80 solution starting 24 hrs after tumor inoculation relative to control; assay type: functional; details: route intraperitoneal; procedure, shortened: as §1
# [14] = tested on: P388; assay: Antitumor activity against mouse P388 cells allografted in female CDF1 mouse assessed as disease cures by measuring 30-days host survival at 13.5 mg/kg, ip administered daily for 9 days as saline with Tween-80 solution starting 24 hrs after tumor inoculation relative to control; assay type: functional; details: route intraperitoneal; procedure, shortened: as §1
# [15] = tested on: P388; assay: Antitumor activity against mouse P388 cells allografted in female CDF1 mouse assessed as change in body weight at 400 mg/kg, ip administered daily for 9 days as saline with Tween-80 solution starting 24 hrs after tumor inoculation; assay type: functional; details: route intraperitoneal; procedure, shortened: as §3
# [16] = tested on: P388; assay: Antitumor activity against mouse P388 cells allografted in female CDF1 mouse assessed as disease cures by measuring 30-days host survival at 100 mg/kg, ip administered daily for 9 days as saline with Tween-80 solution starting 24 hrs after tumor inoculation relative to control; assay type: functional; details: route intraperitoneal; procedure, shortened: as §1
# [17] = tested on: P388; assay: Antitumor activity against mouse P388 cells allografted in female CDF1 mouse assessed as change in body weight at 27 mg/kg, ip administered daily for 9 days as saline with Tween-80 solution starting 24 hrs after tumor inoculation; assay type: functional; details: route intraperitoneal; procedure, shortened: as §3
# [18] = tested on: Mus musculus; assay: Toxicity in female CDF1 mouse allografted with mouse P388 cells assessed as animal survival at 13.5 mg/kg, ip administered daily for 9 days as saline with Tween-80 solution starting 24 hrs after tumor inoculation; assay type: organism-based; parameters: dose 13.5 mg/kg, route intraperitoneal; details: in vivo; procedure, shortened: as §2
structure (smiles),measurement,setting,value
OCc1c(CO)c(-c2ccc(Cl)c(Cl)c2)n2c1CCC2,T/C,[1],109%
same,Activity,[2],Non-toxic
same,Activity,[3],Non-toxic
same,T/C,[4],109%
same,Activity,[5],-0.9 g
same,Activity,[6],-0.6 g
same,Activity,[7],0.5 g
same,T/C,[8],116%
same,Activity,[9],Non-toxic
same,Activity,[10],Non-toxic
same,Activity,[11],0 g
same,Activity,[12],Non-toxic
same,T/C,[13],127%
same,T/C,[14],107%
same,Activity,[15],-1 g
same,T/C,[16],116%
same,Activity,[17],-0.3 g
same,Activity,[18],Non-toxic
